Series [1] in a line: Drug uptake in tumor of F1 mouse implanted with mouse S37 cells assessed as normalized fluorescence units at 2.5 mg/kg, iv measured after 30 mins in presence of He-Ne laser radiation by local fluorescence spectroscopic analysis. It is filed as ADME, organism-based, Neoplasm. The conditions noted are these: in vivo, 0.5 h. In outline: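 S37 sarcoma-bearing immunocompetent F1 mice (18−22 g) given PS 2.5 mg/kg iv. Animals sacrificed at 0.25, 0.5, 2, 4 and 24 h, with three animals per time point. Skin, tumor and organ samples were read ex vivo by contact local fluorescence spectroscopy under He−Ne 632.8 nm excitation. Integrated 640−900 nm emission was normalized to the backscattered laser signal to give FN.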

Series [2] can be described thus: Phototoxicity against rat Sarcoma M1 cells implanted in rat assessed as volume of tumor necrotic zones at 2.5 mg/kg, ip administered as single dose on day 11 after inoculation followed by 300 J/cm2 irradiation after 2.5 to 3 hrs measured on day 1 post photodynamic therapy (reference value: 32 +/- 6 %). The series is classed as functional. In a few lines: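 Rat M1 sarcoma was implanted subcutaneously in the left thigh, with randomisation on day 10. A single 2.5 mg/kg ip dose was given on day 11, then 810 nm laser (0.51 W/cm2, 300 J/cm2, 10 min) after 2.5−3 h. Tumours were sectioned on days 1, 3 and 12 after PDT (controls days 12, 14, 23), five animals per point. Parenchyma and necrotic zone volumes were estimated on hematoxylin and eosin staining.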

The nature of series [3]: Phototoxicity against rat Sarcoma M1 cells implanted in rat assessed as tumor volume at 2.5 mg/kg, ip administered as single dose on day 11 after inoculation followed by 300 J/cm2 irradiation after 2.5 to 3 hrs measured on day 12 post photodynamic therapy (reference value: 12 +/- 3 mm3). The series is classed as functional. In a few lines:
(§1)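 Rats with M1 sarcoma implanted subcutaneously in the left thigh were randomized on day 10, 25 per group. Single ip dose of 2.5 mg/kg on day 11; laser irradiation 2.5–3 h later at 810 nm, 0.51 W/cm2, 300 J/cm2, 10 min over a 1.5 cm field. Five rats sampled per time point for H&E histology, PCNA immunohistochemistry (1:200) and tumor volume. Untreated controls; Student's test, p < 0.05.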

Series [4] relates to Sarcoma M1. Kind of series: Phototoxicity against rat Sarcoma M1 cells implanted in rat assessed as deposition of fragments of proliferated tumor parenchyma at 2.5 mg/kg, ip administered as single dose on day 11 post inoculation followed by 300 J/cm2 irradiation after 2.5 to 3 hrs measured on day 2 post photodynamic therapy. The series is classed as functional, organism-based.

Series [5] is described as follows: Phototoxicity against rat Sarcoma M1 cells implanted in rat assessed as apoptotic index at 2.5 mg/kg, ip administered as single dose on day 11 after inoculation followed by 300 J/cm2 irradiation after 2.5 to 3 hrs measured on day 1 post photodynamic therapy (reference value: 0.29 +/- 0.02 %). It is filed as functional. In outline:
as §1

Series [6] is described as follows: Phototoxicity against rat Sarcoma M1 cells implanted in rat assessed as volume of PCNA-positive cells in tumor parenchyma at 2.5 mg/kg, ip administered as single dose on day 11 after inoculation followed by 300 J/cm2 irradiation after 2.5 to 3 hrs measured on day 12 post photodynamic therapy (reference value: 72 +/- 5%). It is filed as functional. In outline: as §1

The nature of series [7]: Phototoxicity against rat Sarcoma M1 cells implanted in rat assessed as volume of PCNA-positive cells in tumor parenchyma at 2.5 mg/kg, ip administered as single dose on day 11 after inoculation followed by 300 J/cm2 irradiation after 2.5 to 3 hrs measured on day 1 post photodynamic therapy (reference value: 71 +/- 3 %). The series is classed as functional. In outline: as §1

Series [8] in a line: Phototoxicity against mouse S37 cells assessed as cell growth inhibition preincubated for 4 hrs with subsequent 10 J/cm2 irradiation followed by incubation in absence of compound for 24 hrs by MTT assay. It is filed as functional. The conditions noted are these: S37, light or radiation study. In outline:
(§2)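 S37 cells treated with 0.05–28 μM compound added 24 h after plating. After 0.25–6 h incubation, cells were irradiated with a halogen lamp through a KS-19 filter (720 nm) at 21.0 ± 1.0 mW/cm2, 10 J/cm2, with or without removing the compound. MTT read 24 h later; 50% growth inhibition taken as the value, mean of three tests.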

The subject of series [9] is Sarcoma M1. In words: Phototoxicity against rat Sarcoma M1 cells implanted in rat assessed as damage to tumor nodes at 2.5 mg/kg, ip administered as single dose on day 11 post inoculation followed by 300 J/cm2 irradiation after 2.5 to 3 hrs measured on day 2 post photodynamic therapy by hematoxylin and eosin staining based assay. It is filed as functional, organism-based.

The nature of series [10]: Pro-oxidant activity in 1% cremophor EL or rose Bengal assessed as singlet oxygen radical generation by measuring photo-induced fading of 4-nitroso-N,N-dimethylaniline at 3.4 uM in presence of laser radiation and histidine measured every 5 to 10 mins in presence of singlet oxygen quencher NaN3 by absorption spectroscopy. It is filed as functional.
The nature of series [11]: Drug uptake in spleen tumor of F1 mouse implanted with mouse S37 cells assessed as normalized fluorescence at 2.5 mg/kg, iv measured after 24 hrs post injection in presence of He-Ne laser radiation by local fluorescence spectroscopic analysis. The series is classed as ADME, organism-based. The conditions noted are these: in vivo. In outline: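 Single iv dose of 2.5 mg/kg given to F1 mice bearing S37 sarcoma. Skin, muscle, liver, kidney, spleen and tumor taken from three animals each at 0.25, 0.5, 2, 4 and 24 h and read ex vivo by contact local fluorescence spectroscopy. He–Ne 632.8 nm excitation; 640–900 nm integral normalized to backscattered laser signal (FN).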

Series [12] in a line: Phototoxicity against mouse S37 cells assessed as cell growth inhibition preincubated for 6 hrs with subsequent 10 J/cm2 irradiation followed by incubation in absence of compound for 24 hrs by MTT assay. It is filed as functional. The conditions noted are these: S37, light or radiation study. In outline:
as §2

Series [13] in a line: Pro-oxidant activity in 1% cremophor EL or rose Bengal assessed as singlet oxygen radical generation by measuring photo-induced fading of 4-nitroso-N,N-dimethylaniline at 6.1 uM in presence of laser radiation and histidine measured every 5 to 10 mins in presence of singlet oxygen quencher NaN3 by absorption spectroscopy. It is filed as functional.
Series [14] in a line: Phototoxicity against mouse S37 cells implanted in F1 mouse assessed as tumor growth inhibition at 5 mg/kg, iv preincubated for 15 mins with subsequent 150 J/cm2 irradiation measured on day 20 post irradiation relative to control. The series is classed as functional. To be noted: S37, light or radiation study, read-out: TGI. In a few lines: (§3)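 S37 sarcoma mice treated on day 7 of tumor growth with compound iv; tumors 140–160 mm3 beforehand, droperidol 0.25 mg ip as anesthetic. LED irradiation at 800 ± 21 nm, 100 mW/cm2, 150 J/cm2, given 15 or 30 min after dosing. Controls got iv 0.9% NaCl. Volume = d1×d2×d3×0.52; TGI = […]×100%.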

Series [15] is described as follows: Phototoxicity against mouse S37 cells implanted in F1 mouse assessed as tumor growth inhibition at 5 mg/kg, iv preincubated for 15 mins with subsequent 150 J/cm2 irradiation measured on day 11 post irradiation relative to control. It is filed as functional. The conditions noted are these: S37, light or radiation study, read-out: TGI. In a few lines: as §3
The nature of series [16]: Phototoxicity against mouse S37 cells implanted in F1 mouse assessed as tumor growth inhibition at 2.5 mg/kg, iv preincubated for 15 mins with subsequent 150 J/cm2 irradiation measured on day 20 post irradiation relative to control. It is filed as functional. To be noted: S37, light or radiation study, read-out: TGI. In outline:
as §3

The source made the active and inactive calls. No cut-off for these calls is given here.

In the case of `CCCO/N=C(\C)c1c(C)c2cc3nc(c4c5[nH]c(cc6nc(cc1[nH]2)[C@@H](C)[C@@H]6CC)c(C)c5C(=O)N(OCCC)C4=O)[C@H](CCC(=O)NCCSSCCNC(=O)CC[C@@H]1c2nc(cc4[nH]c(cc5nc(cc6[nH]c7c2C(=O)N(OCCC)C(=O)c7c6C)[C@H](CC)[C@H]5C)c(/C(C)=N/OCCC)c4C)[C@H]1C)[C@H]3C`, the Flu intensity in [1] was found to be 4 RU. Also, the Activity in series [2] was 60%; in [3], 0.44 mm3; in [5] it was 0.39%; in [6] it was 39%; in series [7] it was 26%. Also, the result in series [4] and in series [9] was Active. In series [8], the CC50 worked out at 50 nM. For the same compound, in [10], the result was inactive.

`CCCO/N=C(\C)c1c(C)c2cc3nc(c4c5[nH]c(cc6nc(cc1[nH]2)[C@H](C)[C@H]6CC)c(C)c5C(=O)N(OCCC)C4=O)[C@@H](CCC(=O)OC)[C@@H]3C`: in series [11], the Drug uptake entry is given as “Active”. Further, in series [12], the CC50 was found to be 110 nM. For the same compound, the outcome in [13] was inactive. Besides, the inhibition in vivo at 5 mg/kg in series [14] and in [15] was 100% in each case. For the same compound, in series [16], the inhibition in vivo at 2.5 mg/kg is 100%.

For orientation: CC50 means the concentration at which the toxic effect on the cells reaches its halfway point.

For the origin of these results see ChEMBL document CHEMBL4024769, “Synthesis and Investigation of Photophysical and Biological Properties of Novel S-Containing Bacteriopurpurinimides” (J Med Chem, 2017).
